The values below come from ChEMBL document CHEMBL2331285, “Optimization of 3,5-dimethylisoxazole derivatives as potent bromodomain ligands” (J Med Chem, 2013).

Test [1] concerns NCI-H1975. The experiment in a line: Cytotoxicity against human NCI-H1975 cells after 72 hrs by MTS assay. It is filed as functional, cell-based. Particulars: NCI-H1975, 72 h. A general note: Formazan colour is commonly taken as a measure of viable cells.
In test [2] the test system is HeLa. The experiment in a line: Cytotoxicity against human HeLa cells after 24 hrs by WST-1 assay. Type of test: functional, cell-based.
Test [3] concerns U2OS. Put plainly: Cytotoxicity against human U2OS cells after 24 hrs by WST-1 assay. It is filed as functional, cell-based.
Test [4] relates to NCI-H1975. The experiment in a line: Cytotoxicity against human NCI-H1975 cells after 10 to 14 days by crystal violet staining based clonogenic survival assay. Type of test: functional, cell-based.
In test [5] the test system is A549. The experiment in a line: Cytotoxicity against human A549 cells after 72 hrs by MTS assay. Type of test: functional, cell-based. To be noted: A549, 72 h.
The target of test [6] is CREB-binding protein (Homo sapiens, UniProt Q92793). Put plainly: Binding affinity to CREBBP bromodomain (unknown origin) using H3K56Ac peptide by amplified luminescent proximity homogeneous assay.
Test [7] deals with Bromodomain-containing protein 4 (Homo sapiens, UniProt O60885). The experiment in a line: Binding affinity to human BRD4 bromodomain 1 using H4Ac4 peptide by amplified luminescent proximity homogeneous assay.
For test [8], the species on record is Homo sapiens. Put plainly: Selectivity ratio of IC50 for CREBBP bromodomain to IC50 for human BRD4 bromodomain 1 (unknown origin). Summed up: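 IC50 ratio, both values from AlphaScreen peptide displacement (protein and peptide 50 nM each, duplicates, sigmoidal fit). BRD4(1) used biotinylated tetra-acetylated H4 peptide (SGRGK(Ac)GGK(Ac)GLGK(Ac)GGAK(Ac)RHRK-biotin); CREBBP used biotinylated H3K56Ac peptide.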

In test [9] the test system is MV4-11. Put plainly: Cytotoxicity against human MV4-11 cells after 72 hrs by MTS assay. Type of test: functional, cell-based. Particulars: MV4-11, 72 h.

The structures appear in SMILES notation. Active and inactive are the calls of the source. The rule behind the calls is not given here. A value given as a limit tells only on which side of the number the result lay.

Chain of CREB-binding protein (Q92793 whole entry): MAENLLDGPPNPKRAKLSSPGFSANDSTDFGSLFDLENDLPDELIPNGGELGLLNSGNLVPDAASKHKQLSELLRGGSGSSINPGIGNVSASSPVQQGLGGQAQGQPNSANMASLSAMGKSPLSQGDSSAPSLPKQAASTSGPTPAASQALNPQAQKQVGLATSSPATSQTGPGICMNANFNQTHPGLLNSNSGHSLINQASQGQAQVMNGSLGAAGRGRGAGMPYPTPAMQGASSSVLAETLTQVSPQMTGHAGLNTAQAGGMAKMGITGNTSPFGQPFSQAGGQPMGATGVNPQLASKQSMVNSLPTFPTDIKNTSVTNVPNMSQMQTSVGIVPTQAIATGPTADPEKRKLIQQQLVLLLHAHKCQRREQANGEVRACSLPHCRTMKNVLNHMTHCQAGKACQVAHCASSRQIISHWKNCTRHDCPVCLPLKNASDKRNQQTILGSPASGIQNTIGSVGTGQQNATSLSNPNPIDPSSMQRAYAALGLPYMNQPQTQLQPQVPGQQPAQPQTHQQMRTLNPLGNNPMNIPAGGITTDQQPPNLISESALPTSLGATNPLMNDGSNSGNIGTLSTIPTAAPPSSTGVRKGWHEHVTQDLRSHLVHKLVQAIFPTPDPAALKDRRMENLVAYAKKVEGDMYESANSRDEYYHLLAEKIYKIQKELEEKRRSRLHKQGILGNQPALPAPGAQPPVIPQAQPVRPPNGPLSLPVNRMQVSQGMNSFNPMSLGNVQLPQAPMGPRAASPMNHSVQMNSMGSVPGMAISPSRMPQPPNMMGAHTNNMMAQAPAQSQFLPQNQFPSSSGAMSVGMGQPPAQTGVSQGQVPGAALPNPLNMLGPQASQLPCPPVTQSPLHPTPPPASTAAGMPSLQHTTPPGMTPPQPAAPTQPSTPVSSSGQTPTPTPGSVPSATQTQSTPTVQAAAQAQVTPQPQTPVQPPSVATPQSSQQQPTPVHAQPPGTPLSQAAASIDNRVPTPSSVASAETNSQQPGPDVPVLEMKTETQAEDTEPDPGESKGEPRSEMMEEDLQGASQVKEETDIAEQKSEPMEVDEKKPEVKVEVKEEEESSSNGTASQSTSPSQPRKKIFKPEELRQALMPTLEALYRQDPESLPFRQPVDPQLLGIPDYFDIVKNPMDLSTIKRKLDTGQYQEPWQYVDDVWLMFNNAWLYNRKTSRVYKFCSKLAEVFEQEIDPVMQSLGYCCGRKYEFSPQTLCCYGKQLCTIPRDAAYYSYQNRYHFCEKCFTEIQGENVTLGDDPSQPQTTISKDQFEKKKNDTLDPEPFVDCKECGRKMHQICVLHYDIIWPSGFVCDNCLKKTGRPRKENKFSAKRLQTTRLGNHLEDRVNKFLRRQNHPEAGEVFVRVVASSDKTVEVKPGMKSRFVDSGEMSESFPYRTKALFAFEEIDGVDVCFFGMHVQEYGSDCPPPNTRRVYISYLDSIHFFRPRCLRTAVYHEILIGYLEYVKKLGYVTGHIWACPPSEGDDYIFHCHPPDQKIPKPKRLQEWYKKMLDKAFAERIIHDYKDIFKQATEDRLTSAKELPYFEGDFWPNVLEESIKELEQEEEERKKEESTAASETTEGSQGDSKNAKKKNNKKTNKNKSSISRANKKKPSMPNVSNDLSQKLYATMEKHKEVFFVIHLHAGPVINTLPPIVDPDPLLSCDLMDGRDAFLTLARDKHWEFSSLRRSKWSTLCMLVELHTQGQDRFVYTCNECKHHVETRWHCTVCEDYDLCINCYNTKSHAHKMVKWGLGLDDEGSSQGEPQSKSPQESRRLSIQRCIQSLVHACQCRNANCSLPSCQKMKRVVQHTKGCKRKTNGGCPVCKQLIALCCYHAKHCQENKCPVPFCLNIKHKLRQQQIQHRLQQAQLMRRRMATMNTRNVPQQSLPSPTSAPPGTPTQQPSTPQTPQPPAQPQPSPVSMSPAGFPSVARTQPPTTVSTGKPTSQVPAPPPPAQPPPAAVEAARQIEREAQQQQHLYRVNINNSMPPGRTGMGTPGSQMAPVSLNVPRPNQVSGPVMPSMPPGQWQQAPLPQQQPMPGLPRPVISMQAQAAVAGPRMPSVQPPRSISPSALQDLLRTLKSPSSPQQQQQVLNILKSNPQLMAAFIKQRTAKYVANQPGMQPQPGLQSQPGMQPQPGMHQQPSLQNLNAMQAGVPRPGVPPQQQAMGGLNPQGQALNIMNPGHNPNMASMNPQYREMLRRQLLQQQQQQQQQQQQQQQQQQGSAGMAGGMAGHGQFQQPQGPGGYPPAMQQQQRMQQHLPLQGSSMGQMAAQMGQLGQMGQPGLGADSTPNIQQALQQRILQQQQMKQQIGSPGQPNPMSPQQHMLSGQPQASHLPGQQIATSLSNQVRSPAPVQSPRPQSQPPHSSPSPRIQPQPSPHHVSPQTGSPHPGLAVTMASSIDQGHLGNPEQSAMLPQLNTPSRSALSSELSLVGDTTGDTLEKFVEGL

Broadly, the IC50 is the midpoint of a concentration-inhibition curve. In the case of `Cc1noc(C)c1-c1cc(O)cc(C(O)c2ccccc2)c1` (racemic), the IC50 in test [1] is > 10000 nM; in test [2], > 100000 nM; in test [3], > 100000 nM; in test [5], > 10000 nM. Besides, in [4], the result was Active.
As to `COc1cc(-c2c(C)noc2C)cc(C(O)c2ccccc2)c1` (stereo not given), the IC50 in test [6] turned out to be 3960 nM; in test [7], 1360 nM.
As to `CC(=O)Oc1cc(-c2c(C)noc2C)cc(C(O)c2ccccc2)c1` (racemic), the half-inhibitory concentration (IC50) in [1] was > 10000 nM; in test [2] it was > 100000 nM; in [3], > 100000 nM; in test [6] it was 2480 nM; in [5], > 10000 nM. Moreover, the outcome in [4] was Active.
In the case of `CCOc1cc(-c2c(C)noc2C)cc(C(C)O)c1` (stereo not given), in [8], the Ratio IC50 stood at 6.
Turning to `CCOc1cc(-c2c(C)noc2C)cc(C(O)c2ccccc2)c1` (stereo not given), the values for the half-inhibitory concentration (IC50) in test [6] and in test [7] were 4100 nM and 640 nM, respectively. Further, the Ratio IC50 in test [8] is 6.
In the case of `Cc1sc2c(c1C)C(c1ccc(Cl)cc1)=N[C@@H](CC(=O)OC(C)(C)C)c1nnc(C)n1-2`, the IC50 is > 100000 nM in test [2], > 100000 nM in test [3] and 242 nM in test [9].
As to `COCCOc1cc(-c2c(C)noc2C)cc(C(O)c2ccccc2)c1` (stereo not given), the IC50 was determined as 2070 nM in test [6] and 1380 nM in test [7].
As to `Cc1noc(C)c1-c1cc(O)cc(C(=O)c2ccccc2)c1`, in [7], the IC50 came to 544 nM.
Take `Cc1noc(C)c1-c1cc(OCCO)cc(C(O)c2ccccc2)c1` (stereo not given): the IC50 in [6] turned out to be 2810 nM; in test [7], 1170 nM.
